From ChEMBL document CHEMBL5325390, “1,2,4-Triazole-3-thione analogues with an arylakyl group at position 4 as metallo-β-lactamase inhibitors” (Bioorg Med Chem, 2022)

Assays:
Escherichia coli = test: Synergistic antimicrobial activity against blaNDM-1-producing multidrug-resistant Escherichia coli SI-004M clinical isolate assessed as meropenem MIC at 32 ug/ml by CLSI based microdilution method (reference value: 64 ug/ml); assay type: functional; settings: dose 32 µg/ml
Klebsiella pneumoniae [1] = test: Antimicrobial synergistic activity against blaVIM-1-producing multidrug-resistant Klebsiella pneumoniae 7023 clinical isolate assessed as meropenem MIC at 32 ug/ml by CLSI based broth microdilution method (reference value: 16 ug/ml); assay type: functional; settings: dose 32 µg/ml
Beta-lactamase VIM-1 = Beta-lactamase VIM-1 (Bacteria, UniProt Q8GDC1); test: Binding affinity to VIM-1 (unknown origin) expressed in Escherichia coli BL21(DE3) assessed as inhibition constant by measuring rate of substrate hydrolysis by UV-Vis spectrophotometric analysis
Outline: (§1)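 Purified MBL (1–70 nM) with 150 µM imipenem or meropenem as reporter substrate, 50 mM HEPES pH 7.5, 30 °C. Hydrolysis followed by absorbance at 300 nm without and with inhibitor (0.5 µM–1 mM). Ki from the slope of v0/vi vs [I] under a competitive model, or from Dixon plots varying inhibitor and substrate. […] Triplicate, mean ± SD.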

[2] = Binding affinity to IMP1 (unknown origin) expressed in Escherichia coli BL21(DE3) assessed as inhibition constant by measuring rate of substrate hydrolysis by UV-Vis spectrophotometric analysis; outline: as §1
[3] = molecular target: Metallo-beta-lactamase type 2 (Bacteria, UniProt C7C422); test: Binding affinity to NDM1 (unknown origin) expressed in Escherichia coli BL21(DE3) assessed as inhibition constant by measuring rate of substrate hydrolysis by UV-Vis spectrophotometric analysis; outline: as §1
Metallo-beta-lactamase type 2, sequence (C7C422 whole entry): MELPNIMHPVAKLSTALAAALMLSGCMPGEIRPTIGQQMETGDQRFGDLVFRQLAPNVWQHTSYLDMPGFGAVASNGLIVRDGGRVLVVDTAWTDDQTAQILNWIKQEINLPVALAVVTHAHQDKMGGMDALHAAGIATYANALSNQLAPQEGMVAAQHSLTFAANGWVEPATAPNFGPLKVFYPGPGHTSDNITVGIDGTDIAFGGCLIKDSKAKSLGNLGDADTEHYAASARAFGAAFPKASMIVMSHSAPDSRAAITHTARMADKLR

[4] = system: metallo-β-lactamase VIM-2 (Pseudomonas aeruginosa); test: Inhibition of VIM-2 (unknown origin) expressed in Escherichia coli BL21(DE3) assessed as substrate hydrolysis at 100 uM by UV-Vis spectrophotometric analysis relative to control
[5] = Binding affinity to VIM-4 (unknown origin) expressed in Escherichia coli BL21(DE3) assessed as inhibition constant by measuring rate of substrate hydrolysis by UV-Vis spectrophotometric analysis; outline: as §1
Klebsiella pneumoniae [6] = test: Antimicrobial synergistic activity against blaVIM-4-producing multidrug-resistant Klebsiella pneumoniae VA416/02 clinical isolate assessed as meropenem MIC at 32 ug/ml by CLSI based broth microdilution method (reference value: 16 ug/ml); assay type: functional; settings: dose 32 µg/ml
[7] = molecular target: Metallo-beta-lactamase type 2 (Bacteria) (UniProt C7C422); test: Inhibition of NDM1 (unknown origin) expressed in Escherichia coli BL21(DE3) assessed as substrate hydrolysis at 200 uM by UV-Vis spectrophotometric analysis relative to control
Metallo-beta-lactamase type 2 (Bacteria), sequence (C7C422 whole entry): as above
Outline: (§2)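 Single-point screen at 100 or 200 µM inhibitor against purified MBL (1–70 nM) with 150 µM imipenem or meropenem reporter substrate, 50 mM HEPES pH 7.5, 30 °C. Initial hydrolysis rate read by absorbance at 300 nm and compared with the uninhibited reaction. Triplicate.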

[8] = system: metallo-β-lactamase VIM-2 (Pseudomonas aeruginosa); test: Inhibition of VIM-2 (unknown origin) expressed in Escherichia coli BL21(DE3) assessed as substrate hydrolysis at 200 uM by UV-Vis spectrophotometric analysis relative to control
[9] = system: metallo-β-lactamase VIM-4 (Pseudomonas aeruginosa); test: Inhibition of VIM-4 (unknown origin) expressed in Escherichia coli BL21(DE3) assessed as substrate hydrolysis at 100 uM by UV-Vis spectrophotometric analysis relative to control
[10] = system: metallo-β-lactamase VIM-4 (Pseudomonas aeruginosa); test: Inhibition of VIM-4 (unknown origin) expressed in Escherichia coli BL21(DE3) assessed as substrate hydrolysis at 200 uM by UV-Vis spectrophotometric analysis relative to control
[11] = system: metallo-β-lactamase IMP-1 (Pseudomonas aeruginosa); test: Inhibition of IMP1 (unknown origin) expressed in Escherichia coli BL21(DE3) assessed as substrate hydrolysis at 100 uM by UV-Vis spectrophotometric analysis relative to control
[12] = molecular target: Metallo-beta-lactamase type 2 (Bacteria) (UniProt C7C422); test: Inhibition of NDM1 (unknown origin) expressed in Escherichia coli BL21(DE3) assessed as substrate hydrolysis at 100 uM by UV-Vis spectrophotometric analysis relative to control; outline: as §2
[13] = Binding affinity to VIM-2 (unknown origin) expressed in Escherichia coli BL21(DE3) assessed as inhibition constant by measuring rate of substrate hydrolysis by UV-Vis spectrophotometric analysis; outline: as §1
[14] = system: metallo-β-lactamase IMP-1 (Pseudomonas aeruginosa); test: Inhibition of IMP1 (unknown origin) expressed in Escherichia coli BL21(DE3) assessed as substrate hydrolysis at 200 uM by UV-Vis spectrophotometric analysis relative to control

| inhibition [4] [%] | inhibition [7] [%] | inhibition [8] [%] | inhibition [9] [%] | inhibition [10] [%] | inhibition [11] [%] | inhibition [12] [%] | inhibition [14] [%] | Structure (SMILES) | MIC (Escherichia coli) [µg/mL] | MIC (Klebsiella pneumoniae [1]) [µg/mL] | Ki (Beta-lactamase VIM-1) [µM] | Ki ([2]; read-out: Ki) [µM] | Ki ([3]; read-out: Ki) [µM] | Ki [5] [µM] | MIC (Klebsiella pneumoniae [6]) [µg/mL] | Ki [13] [µM] | Ki ([3]; read-out: Ki(app)) [µM] | Ki ([2]; read-out: Ki(app)) [µM] |
| --- | --- | --- | --- | --- | --- | --- | --- | --- | --- | --- | --- | --- | --- | --- | --- | --- | --- | --- |
| < 30 | < 50 | < 50 | < 30 | < 50 | 55 | < 30 |  | CC(Cn1c(-c2ccccc2)n[nH]c1=S)c1ccccc1 (configuration not stated) |  |  |  |  |  |  |  |  |  |  |
|  |  |  |  |  | < 30 | < 30 |  | O=C(O)c1ccccc1CCn1c(-c2cccc(-c3ccccc3)c2)n[nH]c1=S |  |  |  |  |  | 2.1 |  | 0.08 |  |  |
| < 30 | < 50 | < 50 | < 30 | < 50 | < 30 | < 30 | < 50 | S=c1[nH]nc(-c2ccc3ccccc3c2)n1CCc1ccccc1 |  |  | 3.7 |  |  |  |  |  |  |  |
| < 30 |  | < 50 | < 30 | < 50 | 45 | 45 |  | O=C(NCc1ccccc1)c1ccccc1CCn1c(-c2ccccc2)n[nH]c1=S |  |  |  |  |  |  |  |  |  |  |
| < 30 |  | < 50 |  |  |  |  |  | O=C1OC(Cn2c(-c3ccc4ccccc4c3)n[nH]c2=S)c2ccccc21 (configuration not stated) |  |  | 6.3 | 9.8 |  | 8.2 |  |  | 28 |  |
| < 30 | < 50 | < 50 |  |  | < 30 | < 30 | < 50 | FC(F)(F)c1ccc(CCn2c(-c3ccccc3)n[nH]c2=S)cc1 |  |  |  |  |  |  |  |  |  |  |
|  |  |  |  |  |  |  |  | Oc1ccc(/C=N/n2c(-c3ccccc3-c3ccccc3)n[nH]c2=S)c(O)c1 |  |  |  | 12 | 6.4 | 9 |  | 4.5 |  |  |
|  | < 50 |  |  |  | 56 | < 30 |  | Cc1ccccc1-c1n[nH]c(=S)n1CCc1ccc(O)cc1 |  |  |  |  |  | 1.6 |  |  |  |  |
| < 30 | < 50 | < 50 |  |  | < 30 | < 30 | < 50 | Cc1ccccc1CCn1c(-c2ccccc2)n[nH]c1=S |  |  |  |  |  |  |  |  |  |  |
| < 30 | < 50 | < 50 | 35 |  | < 30 | < 30 | < 50 | S=c1[nH]nc(-c2ccc3ccccc3c2)n1[C@@H]1C[C@H]1c1ccccc1 |  |  |  |  |  |  |  |  |  |  |
|  |  |  |  |  |  | < 30 |  | O=C(O)c1ccc(-n2c(S)nnc2-c2ccccc2)cc1 |  |  |  |  |  |  |  |  |  |  |
| < 30 |  |  |  |  |  |  |  | S=c1[nH]nc(-c2cc(Cl)cc(Cl)c2)n1/N=C/c1ccc(OCc2ccccc2)cc1 |  |  |  | 0.1 |  | 0.6 |  |  |  |  |
| < 30 | < 50 | < 50 |  |  |  | < 30 |  | Oc1ccc(CCn2c(-c3ccc4ccccc4c3)n[nH]c2=S)cc1 |  |  | 3.3 | 24 |  | 3.2 |  |  |  |  |
| < 30 | < 50 | < 50 |  |  | 35 | < 30 |  | COc1ccc(O)c(-c2n[nH]c(=S)n2CCc2ccc(OCc3ccccc3)cc2)c1 |  |  | 11.1 |  |  | 0.54 |  |  |  |  |
| 35 |  |  |  |  | < 30 |  | < 50 | Oc1ccc(CCn2c(-c3ccccc3-c3ccccc3)n[nH]c2=S)c(O)c1 |  |  | 27 |  | 15.2 | 60 |  |  |  |  |
|  |  |  |  |  |  |  |  | COc1ccc(O)c(-c2n[nH]c(=S)n2CCc2ccccc2)c1 | 64 | 4 | 1.9 | 20.2 | 6.8 | 1.5 | 2 | 3.9 |  |  |
|  |  |  |  |  |  |  |  | O=C(O)c1ccccc1/C=N/n1c(-c2cccc(-c3ccccc3)c2)n[nH]c1=S |  |  |  | 17.7 | 4.2 | 0.04 |  | 0.2 |  |  |
| < 30 | < 50 | < 50 |  |  | 48 | < 30 |  | O=C1OC(Cn2c(-c3ccc(-c4ccccc4)cc3)n[nH]c2=S)c2ccccc21 (configuration not stated) |  |  |  |  |  |  |  |  |  |  |
| < 30 | < 50 | < 50 |  |  | < 30 | < 30 | < 50 | O=C1OC(Cn2c(-c3cccc(-c4ccccc4)c3)n[nH]c2=S)c2ccccc21 (configuration not stated) |  |  |  |  |  |  |  |  |  |  |
|  |  |  |  |  |  |  |  | Oc1ccc(CCn2c(-c3ccccc3)n[nH]c2=S)cc1 | 64 | 4 | 2.1 | 42 | 12 | 2.3 | 4 | 6.1 |  |  |
|  |  |  |  |  |  |  |  | Oc1cccc(CCn2c(-c3cccc(-c4ccccc4)c3)n[nH]c2=S)c1O | 32 | 16 | 0.7 | 20 | 22.4 | 0.8 | 4 | 1.8 |  |  |
|  |  |  |  |  |  | < 30 |  | Sc1nnc(-c2ccccc2)n1-c1ccccc1 |  |  | 3.2 |  |  |  |  | 16 |  |  |
| < 30 |  | < 50 | < 30 | < 50 | < 30 | 69 | < 50 | S=c1[nH]nc(-c2cccc(-c3ccccc3)c2)n1[C@@H]1C[C@H]1c1ccccc1 |  |  |  |  |  |  |  |  |  |  |

| Structure (SMILES) | inhibition [4] [%] | inhibition [7] [%] | inhibition [8] [%] | inhibition [9] [%] | inhibition [10] [%] | inhibition [11] [%] | inhibition [12] [%] | inhibition [14] [%] | MIC (Escherichia coli) [µg/mL] | MIC (Klebsiella pneumoniae [1]) [µg/mL] | Ki (Beta-lactamase VIM-1) [µM] | Ki ([2]; read-out: Ki) [µM] | Ki ([3]; read-out: Ki) [µM] | Ki [5] [µM] | MIC (Klebsiella pneumoniae [6]) [µg/mL] | Ki [13] [µM] | Ki ([3]; read-out: Ki(app)) [µM] | Ki ([2]; read-out: Ki(app)) [µM] |
| --- | --- | --- | --- | --- | --- | --- | --- | --- | --- | --- | --- | --- | --- | --- | --- | --- | --- | --- |
| COc1ccc(O)c(-c2n[nH]c(=S)n2[C@@H]2C[C@H]2c2ccccc2)c1 | 41 |  |  |  |  |  |  |  | 32 | 4 | 2.2 | 4.6 | 9.5 | 2.5 | 2 |  |  |  |
| Cn1cccc1-c1n[nH]c(=S)n1CC1OC(=O)c2ccccc21 (configuration not stated) | 38 |  |  |  |  | 30 | 31 |  | 32 | 2 | 2.2 |  |  | 2.5 | 2 |  |  |  |
| S=c1[nH]nc(-c2ccccc2)n1CCc1ccccc1 | < 30 | < 50 | < 50 |  |  | < 30 | < 30 | < 50 | 64 | 2 | 3.2 |  |  | 2.1 | 2 |  |  |  |
| COc1ccc(O)c(-c2n[nH]c(=S)n2CCc2ccc(O)cc2)c1 |  | < 50 |  |  |  | < 30 | < 30 | < 50 |  | 2 | 1.6 |  |  | 1.9 | 2 | 3.9 |  |  |
| Oc1ccc(CCn2c(-c3cc(-c4ccccc4)ccc3O)n[nH]c2=S)c(O)c1 |  |  |  |  |  | 44 | 38 |  | 64 | 1 | 0.76 |  |  | 0.85 | 2 | 1.9 |  |  |
| O=C1OC(Cn2c(-c3ccccc3)n[nH]c2=S)c2ccccc21 (configuration not stated) | < 30 |  | < 50 |  |  | < 30 | 51 | < 50 | 64 | 2 | 0.75 |  |  | 7.8 | 2 |  |  |  |
| Cc1ccccc1-c1n[nH]c(=S)n1CCc1ccccc1 |  | < 50 |  |  |  |  | < 30 |  |  | 4 | 3.3 |  |  | 2.4 | 4 | 9.4 |  | 14 |
| Oc1ccc(CCn2c(-c3ccccc3)n[nH]c2=S)c(O)c1 | < 30 |  | < 50 |  |  |  |  |  |  | 4 | 5.1 | 27 |  | 4.1 | 2 |  | 42 |  |
